The source of these data is ChEMBL document CHEMBL4014344, “Discovery of the Soluble Guanylate Cyclase Stimulator Vericiguat (BAY 1021189) for the Treatment of Chronic Heart Failure” (J Med Chem, 2017).

Active and inactive are the calls of the source. The calls are words filed in the database; no cut-off is given here.

Data set [1] can be described thus: Inhibition of phenylephrine-induced contractions in dog femoral vein after 15 to 20 mins post phenylephrine-induced contraction. The data set is classed as functional, tissue-based, Canis lupus familiaris.
Data set [2] deals with Heart. As to the kind of experiment: Cardiotoxicity in Wistar rat assessed as effect on left ventricular diastolic pressure administered for 20 mins. Format: toxicity, tissue-based. The method in brief: (§1)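 Male Wistar rats (200−250 g) anesthetized with Narcoren 100 mg/kg ip. Excised heart Langendorff-perfused at constant flow 10 mL/min with Krebs−Henseleit buffer gassed with 95% O2/5% CO2. Values expressed as relative change from baseline before compound application.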

A further data set has as its target T1, Cytochrome P450 2C8 (Homo sapiens, UniProt P10632).
T1 sequence (P10632 whole entry): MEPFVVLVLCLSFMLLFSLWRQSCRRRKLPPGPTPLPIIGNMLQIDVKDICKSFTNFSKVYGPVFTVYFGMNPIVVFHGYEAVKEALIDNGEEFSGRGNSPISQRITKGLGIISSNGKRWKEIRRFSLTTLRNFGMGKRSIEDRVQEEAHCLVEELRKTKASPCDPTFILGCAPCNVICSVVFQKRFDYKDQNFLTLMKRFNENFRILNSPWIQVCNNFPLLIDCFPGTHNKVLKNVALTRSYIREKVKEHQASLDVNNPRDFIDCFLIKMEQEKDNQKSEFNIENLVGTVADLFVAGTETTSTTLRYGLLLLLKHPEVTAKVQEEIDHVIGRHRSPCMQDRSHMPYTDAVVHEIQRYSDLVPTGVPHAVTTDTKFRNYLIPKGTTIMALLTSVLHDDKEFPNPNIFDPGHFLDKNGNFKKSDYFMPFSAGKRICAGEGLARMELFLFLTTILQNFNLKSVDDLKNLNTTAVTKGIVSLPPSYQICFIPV
As to the kind of experiment: Inhibition of human liver microsomes CYP2C8 using amodiaquine as substrate. The data set is classed as ADME. On the technique in general: Microsomes from liver hold many membrane-bound enzymes, among them those of drug oxidation.

The test system of the next data set is Saphenous artery. As to the kind of experiment: Vasorelaxant activity in nirate-tolerant Chinchilla rabbit saphenous artery ring administered at the beginning of the last resting period of 28 mins in presence of sorbide dinitrate. The data set is classed as functional. The settings on record: Oryctolagus cuniculus.
A short description of data set [3]: Clearance in rat hepatocytes at 1 uM up to 90 mins by LC-MS/MS analysis. The data set is classed as ADME, cell-based, Hepatocyte. In a few lines: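 Rat hepatocytes at 1 × 10^6 viable cells/mL (trypan blue-corrected) in Williams' medium E, 1 μM substrate, MeCN ≤1%, 37 °C, pH 7.4. Sampled at 2−90 min, quenched with MeCN, analysed by LC-MS/MS.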
Another data set deals with Cytochrome P450 3A4 (Homo sapiens, UniProt P08684). As to the kind of experiment: Inhibition of human liver microsomes CYP3A4 using testosterone as substrate preincubated with compound followed by substrate addition. Format: ADME.
Sequence of Cytochrome P450 3A4 (P08684 whole entry): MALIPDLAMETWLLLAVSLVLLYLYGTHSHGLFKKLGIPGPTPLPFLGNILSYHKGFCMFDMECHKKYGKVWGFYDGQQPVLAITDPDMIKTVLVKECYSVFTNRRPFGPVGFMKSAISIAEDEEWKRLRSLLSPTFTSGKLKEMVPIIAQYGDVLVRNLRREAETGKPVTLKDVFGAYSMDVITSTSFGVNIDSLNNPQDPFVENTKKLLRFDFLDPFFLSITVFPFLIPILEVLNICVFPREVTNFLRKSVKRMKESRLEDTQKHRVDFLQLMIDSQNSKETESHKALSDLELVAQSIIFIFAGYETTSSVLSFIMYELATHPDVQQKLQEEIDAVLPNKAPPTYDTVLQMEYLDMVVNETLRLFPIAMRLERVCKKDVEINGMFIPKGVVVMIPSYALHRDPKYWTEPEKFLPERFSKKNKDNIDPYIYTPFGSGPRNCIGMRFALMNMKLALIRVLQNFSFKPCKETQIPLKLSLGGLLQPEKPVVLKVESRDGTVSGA
A further data set relates to Aorta. Nature of the data set: Inhibition of phenylephrine-induced contractions in Chinchilla rabbit aortic rings administered at the beginning of the last resting period of 28 mins. Format: functional. The note with it: Oryctolagus cuniculus.
The nature of data set [4]: Volume of distribution at steady state in iv dosed Wistar rat after 24 hrs by LC-MS analysis. The data set is classed as ADME, organism-based. The note with it: in vivo, read-out: Vdss. The method in brief:
(§2)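 Male Wistar rats and female beagle dogs. iv in plasma/DMSO (rat) or H2O/PEG 400/EtOH (dog). Oral gavage in H2O/PEG 400/EtOH for both. Rats jugular-catheterised ≥1 d before dosing. Usually >10 blood samples, at least two after 24 h. Plasma quantified by LC-MS with internal standard. CL, t1/2, Vss and F calculated from plasma curves. Blood clearance via blood/plasma ratio (20 min blood incubation).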

Data set [5] can be described thus: Terminal half life in iv dosed Wistar rat blood after 24 hrs by LC-MS analysis. Format: ADME, organism-based. The note with it: whole blood, read-out: beta t1/2 (converted). In a few lines:
as §2

Data set [6] can be described thus: Clearance in iv dosed Wistar rat blood after 24 hrs by LC-MS analysis. The note with it: whole blood. The data set is classed as ADME, organism-based. In a few lines: as §2
The subject of data set [7] is Rattus norvegicus. As to the kind of experiment: Antihypertensive activity in L-NAME-treated renin transgenic rat co-expressing RenTG(mRRen2)27 assessed as reduction in osteopontin expression at 3 to 10 mg/kg administered qd via oral gavage up to 21 days. The data set is classed as functional, organism-based. The method in brief:
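Male RenTG(mRRen2)27 rats, 8 weeks old, given L-NAME in drinking water (50 mg/L) throughout. Randomised to placebo (2 mL/kg qd, n = 20) or 3 and 10 mg/kg/day po by gavage qd (n = 15 per group). Tail-cuff blood pressure on day 0, 7, 14 and 21. Plasma taken at day 22 end. Unpaired t test, mean ± SEM.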

For data set [8], the system named is Heart. Nature of the data set: Cardiotoxicity in Wistar rat assessed as effect on heart rate administered for 20 mins. Format: toxicity, tissue-based. The method in brief:
as §1

A short description of data set [9]: Stimulation of rat sGC expressed in CHO cells using GTP as substrate assessed as increase in cGMP formation treated for 6 mins in presence of 100 nM SNAP by luminescence assay. The data set is classed as cell-based. In a few lines:
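CHO reporter cells overexpressing sGC, cultured 1 or 2 d, then loaded 3 h with coelenterazine in calcium-free Tyrode. Compound serial dilutions applied 6 min. Calcium added (final 3 mM) and luminescence read for 40 s by CCD camera. SNAP co-applied at 30 or 100 nM where stated. ODQ condition: 10 μM ODQ pretreatment for 3 h.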

The test system of data set [10] is Rattus norvegicus. As to the kind of experiment: Effect on mortality in L-NAME-treated renin transgenic rat co-expressing RenTG(mRRen2)27 assessed as increase in survival rate administered qd via oral gavage up to 21 days. The data set is classed as functional. In a few lines:
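L-NAME (50 mg/L, drinking water) treated male RenTG(mRRen2)27 rats aged 8 weeks. Placebo (n = 20) or 3 or 10 mg/kg/day by oral gavage qd (n = 15/group). Survival checked on days 1, 8, 15 and at study end (day 22).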

One may read the IC50 as the point on the concentration scale where inhibition reaches its midpoint. Usually clearance stands for the volume of plasma or blood freed of the substance per unit of time. Higher therefore signals a high capacity for elimination. As usually defined, the EC50 is the midpoint of the concentration-response curve. With `COC(=O)Nc1c(N)nc(-c2nn(Cc3ccccc3F)c3ncc(F)cc23)nc1N` [VERICIGUAT], the IC50 is 3070 nM in [1]; over 50000 nM against Cytochrome P450 2C8; 5.8 nM in the data set with Saphenous artery; over 50000 nM at Cytochrome P450 3A4; 692 nM with Aorta. Moreover, the Activity entry with Heart [2] was “Non-Toxic”; in the data set with Heart [8], “Non-Toxic”; in the data set on Rattus norvegicus [10] it was “Dose-dependent effect”. Moreover, the CLhep predicted at 1 µM in data set [3] is 1.67 mL/min/kg. Besides, the Vd in data set [4] is 1 L/kg. The half-life in [5] was 3.4 h. The clearance in [6] is 5 mL/min/kg. Further, in the data set with Rattus norvegicus [7], the outcome was Active. Also, in data set [9], the EC50 was found to be 10.6 nM.
